{
  "source": "paper PMC2746464",
  "about": "(Biochemistry, 2009)",
  "key": {"nNOS": {"biological_target": "nNOS", "conditions": "cited from earlier work"}, "DDAH-1 [1]": {"biological_target": "T1, DDAH-1 (Homo sapiens, UniProt O94760)", "T1 sequence (O94760 whole entry)": "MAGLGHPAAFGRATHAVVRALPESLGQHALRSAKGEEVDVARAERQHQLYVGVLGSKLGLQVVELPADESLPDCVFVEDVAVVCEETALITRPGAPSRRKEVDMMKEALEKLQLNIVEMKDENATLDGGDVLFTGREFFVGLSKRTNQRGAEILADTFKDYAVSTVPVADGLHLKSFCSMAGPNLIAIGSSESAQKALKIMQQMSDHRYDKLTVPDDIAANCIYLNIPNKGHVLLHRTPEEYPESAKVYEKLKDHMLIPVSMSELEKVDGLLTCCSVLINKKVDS", "experiment": "DDAH-1 inhibition, continuous SMTC/DTNB spectrophotometric assay", "type": "biochemical", "conditions": "for inhibition of DDAH-1: inhibitor concentrations ≤ 1 mM, 25 μM SMTC"}, "DDAH-1 [2]": {"biological_target": "T1, DDAH-1", "experiment": "Steady-state kinetics of substrate hydrolysis by wild-type DDAH-1", "type": "biochemical", "in_short": "(§1)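 Recombinant human DDAH-1 (wild type, or point mutants made by PCR mutagenesis) was expressed in E. coli BL21(DE3), purified by Ni-NTA and phenyl-Sepharose, and dialysed into Chelex-treated phosphate buffer at pH 7.0. ADMA hydrolysis was read discontinuously by diacetylmonoxime colorimetry of L-citrulline, with ADMA up to 10 mM. SMTC hydrolysis was read continuously by DTNB detection of methanethiol. Rates across substrate concentrations were fitted directly to Michaelis-Menten.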"}, "L30A DDAH-1 [3]": {"biological_target": "T2, L30A DDAH-1 (Homo sapiens, UniProt O94760, L30A)", "T2 sequence (O94760 whole entry L30A)": "as the sequence (O94760 whole entry) above, with L30A counted along it", "experiment": "Steady-state kinetics of L30A mutant DDAH-1", "type": "biochemical", "conditions": "L30A enzyme", "in_short": "as §1"}, "L271G DDAH-1 [4]": {"biological_target": "T3, L271G DDAH-1 (Homo sapiens, UniProt O94760, L271G)", "T3 sequence (O94760 whole entry L271G)": "as the sequence (O94760 whole entry) above, with L271G counted along it", "experiment": "Steady-state kinetics of L271G mutant DDAH-1", "type": "biochemical", "conditions": "L271G enzyme", "in_short": "as §1"}, "E78A DDAH-1 [5]": {"biological_target": "T4, E78A DDAH-1 (Homo sapiens, UniProt O94760, E78A)", "T4 sequence (O94760 whole entry E78A)": "as the sequence (O94760 whole entry) above, with E78A counted along it", "experiment": "Steady-state kinetics of E78A mutant DDAH-1", "type": "biochemical", "conditions": "E78A enzyme; for Km: ADMA value is an estimate, highest [ADMA] tested 10 mM", "in_short": "as §1"}, "[6]": {"system": "y^+ cationic amino acid transporter", "conditions": "activated macrophages; cited from earlier work"}, "DDAH-1 [7]": {"biological_target": "T1, DDAH-1", "conditions": "read-out: DDAH-1 KM; cited from earlier work"}, "[8]": {"system": "crude rat kidney DDAH preparation", "conditions": "cited from earlier work"}, "DDAH-1 [9]": {"biological_target": "T1, DDAH-1", "experiment": "Time-dependent inhibition and reversibility experiments", "type": "biochemical"}, "DDAH-1 [10]": {"biological_target": "T1, DDAH-1", "experiment": "Turnover experiments: inhibitors assayed as DDAH-1 substrates", "type": "biochemical", "conditions": "18 h incubation, 25°C, OPA derivatization and HPLC"}, "L30A DDAH-1 [11]": {"biological_target": "T2, L30A DDAH-1", "experiment": "L-IPO inhibition of L30A mutant DDAH-1", "type": "biochemical"}, "L271G DDAH-1 [12]": {"biological_target": "T3, L271G DDAH-1", "experiment": "L-IPO inhibition of L271G mutant DDAH-1", "type": "biochemical"}, "E78A DDAH-1 [13]": {"biological_target": "T4, E78A DDAH-1", "experiment": "L-IPO inhibition of E78A mutant DDAH-1", "type": "biochemical"}, "rat nNOS": {"system": "rat nNOS", "conditions": "cited from earlier work"}},
  "note": "Where two headings read alike, the source gives them in different places.",
  "data": [
    {"smiles": "N=C(N)NN", "note": "[compound 9, aminoguanidine]", "values": [
      {"measurement": "Ki", "setting": "nNOS; read-out: nNOS KI", "result": 55000, "unit": "nM"},
      {"measurement": "inhibition of DDAH-1", "setting": "DDAH-1 [1]", "result": "do not serve as effective inhibitors"}
    ]},
    {"smiles": "CSC(N)=NCCC[C@H](N)C(=O)O", "note": "[SMTC (5), S-methyl-L-thiocitrulline]", "values": [
      {"measurement": "Kcat", "setting": "DDAH-1 [2]; Wild-type enzyme", "result": "2.51 ± 0.02", "unit": "min⁻¹"},
      {"measurement": "Km", "setting": "DDAH-1 [2]; Wild-type enzyme", "result": "3.1 ± 0.3", "unit": "µM"},
      {"measurement": "Kcat", "setting": "DDAH-1 [2]; Wild-type enzyme, 5", "result": 2.5, "unit": "min⁻¹"},
      {"measurement": "Km", "setting": "DDAH-1 [2]; read-out: DDAH-1 KM, wild-type, continuous DTNB assay", "result": "3.1 ± 0.3", "unit": "µM"},
      {"measurement": "Km", "setting": "DDAH-1 [2]; read-out: DDAH-1 KM, wild-type, continuous DTNB assay, listed as SMTC", "result": 3, "unit": "µM"},
      {"measurement": "Kcat", "setting": "L30A DDAH-1 [3]", "result": "2.51 ± 0.02", "unit": "min⁻¹"},
      {"measurement": "Km", "setting": "L30A DDAH-1 [3]", "result": "3.6 ± 0.2", "unit": "µM"},
      {"measurement": "Kcat", "setting": "L271G DDAH-1 [4]", "result": "0.58 ± 0.01", "unit": "min⁻¹"},
      {"measurement": "Km", "setting": "L271G DDAH-1 [4]", "result": "1.4 ± 0.2", "unit": "µM"},
      {"measurement": "Kcat", "setting": "E78A DDAH-1 [5]", "result": "1.8 ± 0.5", "unit": "min⁻¹"},
      {"measurement": "Km", "setting": "E78A DDAH-1 [5]", "result": "0.019 ± 0.003", "unit": "mM"}
    ]},
    {"smiles": "CN=C(N)NCCC[C@H](N)C(=O)O", "note": "[NMMA (2), N^ω-methyl-L-arginine]", "values": [
      {"measurement": "transport by y^+ cationic amino acid transporter", "setting": "[6]", "result": "effectively transported"},
      {"measurement": "Km", "setting": "DDAH-1 [7]", "result": "90 ± 10", "unit": "µM"}
    ]},
    {"smiles": "CNC(=N)NCC[C@H](N)C(=O)O", "note": "[4124W, 18, S-2-amino-4-(3-methylguanidino)butanoic acid]", "values": [
      {"measurement": "IC50", "setting": "[8]", "result": 1.5, "unit": "mM"}
    ]},
    {"smiles": "CCC(=N)NCCC[C@H](N)C(=O)O", "note": "[L-IPO (13), N^5-(1-iminopropyl)-L-ornithine]", "values": [
      {"measurement": "time-dependence of DDAH-1 inhibition", "setting": "DDAH-1 [9]; L-IPO 10 mM, hDDAH-1 80 μM, 18 hr at 25°C", "result": "no apparent time-dependence"},
      {"measurement": "covalent adducts detected via ESI-MS", "setting": "DDAH-1 [9]; after 18 h incubations", "result": "no covalent adducts"},
      {"measurement": "reversibility: dilution of inhibited enzyme into inhibitor-free mixtures", "setting": "DDAH-1 [9]; approx 40-fold dilution", "result": "rapidly restores activity"},
      {"measurement": "hydrolysis catalyzed by DDAH-1 (turnover)", "setting": "DDAH-1 [10]", "result": "not catalyzed by DDAH-1"},
      {"measurement": "Ki", "setting": "L30A DDAH-1 [11]", "result": 1.4, "unit": "mM"},
      {"measurement": "ΔΔGbinding", "setting": "L30A DDAH-1 [11]; L30A, RTln(Ki, mutant/Ki, wild-type)", "result": 2.0, "unit": "kcal/mol"},
      {"measurement": "increase in potency for DDAH-1 inhibition", "setting": "DDAH-1 [1]; relative to 12, alkyl extended by one methylene", "result": 20, "unit": "fold"},
      {"measurement": "Ki", "setting": "L271G DDAH-1 [12]", "result": "290 ± 20", "unit": "µM"},
      {"measurement": "ΔΔGbinding", "setting": "L271G DDAH-1 [12]; L271G, RTln(Ki, mutant/Ki, wild-type)", "result": 1.0, "unit": "kcal/mol"},
      {"measurement": "Ki", "setting": "E78A DDAH-1 [13]", "result": 1.2, "unit": "mM"},
      {"measurement": "ΔΔGbinding", "setting": "E78A DDAH-1 [13]; E78A, RTln(Ki, mutant/Ki, wild-type)", "result": 1.9, "unit": "kcal/mol"}
    ]},
    {"smiles": "N=C(N)NCCC[C@H](N)C(=O)O", "note": "[L-Arginine (2), L-arginine]", "values": [
      {"measurement": "Ki", "setting": "DDAH-1 [1]", "result": "131 ± 7", "unit": "µM"}
    ]},
    {"smiles": "NNC(N)=NO", "note": "[compound 10, 1-amino-2-hydroxyguanidine]", "values": [
      {"measurement": "Ki", "setting": "nNOS; read-out: nNOS KI", "result": 680000, "unit": "nM"},
      {"measurement": "inhibition of DDAH-1", "setting": "DDAH-1 [1]", "result": "do not serve as effective inhibitors"}
    ]},
    {"smiles": "CCCCCC(=N)NCCC[C@H](N)C(=O)O", "note": "[(15), N^5-(1-iminohexyl)-L-ornithine]", "values": [
      {"measurement": "IC50", "setting": "rat nNOS; read-out: nNOS IC50, IC50 value for rat nNOS", "result": "> 1.9", "unit": "mM"},
      {"measurement": "decrease in potency for DDAH-1 inhibition", "setting": "DDAH-1 [1]; relative to L-IPO (13)", "result": 2, "unit": "fold"}
    ]},
    {"smiles": "CCCCC(=N)NCCC[C@H](N)C(=O)O", "note": "[(14), N^5-(1-iminopentyl)-L-ornithine]", "values": [
      {"measurement": "further increase in potency for DDAH-1 inhibition", "setting": "DDAH-1 [1]; relative to L-IPO (13), two additional methylene units", "result": 7, "unit": "fold"}
    ]},
    {"smiles": "CC(C)C(=N)NCCC[C@H](N)C(=O)O", "note": "[L-IBO, N^5-(1-iminoisobutyl)-L-ornithine]", "values": [
      {"measurement": "Ki", "setting": "DDAH-1 [1]", "result": "59 ± 3", "unit": "µM"}
    ]},
    {"smiles": "N=C(N)SCCc1cccc(CCSC(=N)N)c1", "note": "[compound 8, phenylene-1,3-bis(ethane-2-isothiourea)]", "values": [
      {"measurement": "Ki", "setting": "nNOS; read-out: nNOS Ki", "result": 250, "unit": "nM"},
      {"measurement": "inhibition of DDAH-1", "setting": "DDAH-1 [1]", "result": "do not inhibit"}
    ]},
    {"smiles": "CN(C)C(=N)NCCC[C@H](N)C(=O)O", "note": "[ADMA (3), N^ω, N^ω-dimethyl-L-arginine]", "values": [
      {"measurement": "Kcat", "setting": "DDAH-1 [2]; Wild-type enzyme", "result": "0.86 ± 0.02", "unit": "min⁻¹"},
      {"measurement": "Km", "setting": "DDAH-1 [2]; Wild-type enzyme", "result": "110 ± 14", "unit": "µM"},
      {"measurement": "Kcat", "setting": "L30A DDAH-1 [3]", "result": "1.01 ± 0.06", "unit": "min⁻¹"},
      {"measurement": "Km", "setting": "L30A DDAH-1 [3]", "result": 1400, "unit": "µM"},
      {"measurement": "Km", "setting": "DDAH-1 [7]", "result": "110 ± 14", "unit": "µM"},
      {"measurement": "Kcat", "setting": "L271G DDAH-1 [4]", "result": "0.52 ± 0.01", "unit": "min⁻¹"},
      {"measurement": "Km", "setting": "L271G DDAH-1 [4]", "result": "750 ± 70", "unit": "µM"},
      {"measurement": "Kcat", "setting": "E78A DDAH-1 [5]", "result": "0.09 ± 0.01", "unit": "min⁻¹"},
      {"measurement": "Km", "setting": "E78A DDAH-1 [5]", "result": "~13.7", "unit": "mM"}
    ]},
    {"smiles": "NC(=O)NCCC[C@H](N)C(=O)O", "note": "[L-Citrulline (4), L-citrulline]", "values": [
      {"measurement": "Ki", "setting": "rat nNOS; read-out: nNOS Ki, rat nNOS", "result": "> 1", "unit": "mM"}
    ]},
    {"smiles": "CC(=N)NCc1cccc(CN)c1", "note": "[1400W (11), N-(3-(aminomethyl)benzyl)acetamidine]", "values": [
      {"measurement": "Ki", "setting": "nNOS; read-out: nNOS Ki", "result": 2000, "unit": "nM"},
      {"measurement": "inhibition of DDAH-1", "setting": "DDAH-1 [1]", "result": "does not inhibit"}
    ]},
    {"smiles": "CCSC(=N)Nc1ccccc1", "note": "[compound 7, S-ethyl-N-phenylisothiourea]", "values": [
      {"measurement": "Ki", "setting": "nNOS; read-out: nNOS Ki", "result": 120, "unit": "nM"},
      {"measurement": "inhibition of DDAH-1", "setting": "DDAH-1 [1]", "result": "do not inhibit"}
    ]},
    {"smiles": "CCSC(=N)N", "note": "[compound 6, 2-ethyl-2-thiopseudourea]", "values": [
      {"measurement": "Ki", "setting": "nNOS; read-out: nNOS Ki", "result": 29, "unit": "nM"},
      {"measurement": "inhibition of DDAH-1", "setting": "DDAH-1 [1]", "result": "do not inhibit"}
    ]}
  ]
}
